Source: PubChem BioAssay
Activity calls are given as the source filed them.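 Rule for the calls, unless noted: active = viability at or under a set limit in both replicates, limit being median viability minus 3 SD (cut at about 48% in these data, passing the limit was not always enough); inconclusive = at or under the limit in just one replicate; inactive = at or above the limit in both replicates.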

Tests used:
[1] = HUVEC growth inhibition – cell-based, human, primary screen (AID 575;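 active = viability at or below 30% in both replicate assays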;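 note: 100% = median of untreated cell wells with 0.1% DMSO on each plate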); conditions: HUVEC proliferation, CellTiter-Glo luminescence, 72 h; at 10 µM; stronger effect = lower value
Method in brief: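 Material: primary human umbilical vein endothelial cells / Schedule: 72 h exposure, 37 °C, 5% CO2, 30 min RT equilibration / Signal: ATP-based CellTiter-Glo luminescent read / Read-out basis: percent of median DMSO-control luminescence / Control set: 32 DMSO-only cell-control wells (high), 32 MePR drug-control wells (low) per plate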

[2] = growth inhibitors of H69AR lung tumor, primary screen, human, duplicate replicates (AID 580); conditions: H69AR lung tumor cells viability, ATP luminescence, 72 h; at 10 µM; stronger effect = lower value;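 note: 100% = mean luminescence of untreated wells and 0% = no signal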
[3] = reversal of MRP1-mediated doxorubicin resistance, pilot screen, H69AR cells, doxorubicin co-treatment (AID 601;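 active = viability loss from added drug above about 55%, and viability with drug at most 40%, in both replicates, limit read from the data, passing the limit was not always enough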); conditions: CellTiter-Glo, 72 h, at 10 µM; for differential viability (reversal): stronger effect = higher value
[4] = 384-well plate pilot, post-Golgi transport modulator project, inhibition of yeast transport mutant growth (AID 636; in the data active = inhibition above about 31%); conditions: absorbance 615 nm, about 18 h, stronger effect = higher value
[5] = growth suppression of yeast trafficking mutant, preliminary HTS, modulators of trafficking downstream of Golgi apparatus project, 1536-format plate, OD 615 nm (AID 637; in the data active = inhibition above about 30%); conditions: yeast transport mutant growth, absorbance 615 nm, 18 h; stronger effect = higher value
[6] = H69AR cells + 2 uM doxorubicin, measured here: viability with 2 uM doxorubicin, stronger effect = lower value
[7] = H69AR cells, compound alone cytotoxicity

SMILES | viability [1] | viability [2] | differential viability (reversal) ([3]; H69AR cells + 2 uM doxorubicin) | viability [3, 6] [%] | viability [3, 7] [%] | inhibition [4] | inhibition [5]
COC(=O)c1ccc(CN(c2ccccc2OC)S(=O)(=O)c2cccs2)o1 | 98.8% (inactive) | 86.2% (inactive) | -15.4% (inactive) | 102 | 86.2 | -6.88% (inactive) | -7.14% (inactive)
OCCn1c(CSc2nnc(-c3ccco3)n2-c2ccccc2)nc2ccc(Cl)cc21 | 68.7% (inactive) | 84.9% (inactive) | 3.29% (inactive) | 81.7 | 84.9 | -5.45% (inactive) | -3.97% (inactive)
O=C(CSc1nnc(-c2ccccc2)o1)N1CCN(c2ccccc2)CC1 | 89.9% (inactive) | 98.3% (inactive) | 3.54% (inactive) | 94.8 | 98.3 | -4.53% (inactive) | 1.75% (inactive)
Cc1noc(C)c1COc1cccc(C(=O)Oc2ccc3c(c2)OCO3)c1 | 88.8% (inactive) | 79.5% (inactive) | -5.05% (inactive) | 84.5 | 79.5 | -4.81% (inactive) | 1.75% (inactive)
CCOc1ccccc1-n1c(SCC(=O)NC(C)CC)nnc1-c1ccoc1C (configuration not stated) | 82.5% (inactive) | 88.7% (inactive) | 9.12% (inactive) | 79.6 | 88.7 | -6% (inactive) | -1.75% (inactive)
CCN(c1ccccc1)S(=O)(=O)c1ccc(F)cc1C | 86.5% (inactive) | 90.4% (inactive) | 7.2% (inactive) | 83.2 | 90.4 | -1.04% (inactive) | -5.71% (inactive)
CC(=O)c1cc(-c2ccccc2)n(CC(=O)N2CCC(N3CCCCC3)CC2)c1C | 85.3% (inactive) | 82.7% (inactive) | -2.33% (inactive) | 85.1 | 82.7 | -2.73% (inactive) | 0.63% (inactive)
CCOC(=O)c1c(NC(=O)c2ccoc2C)sc2c1CCC2 | 93.3% (inactive) | 78.9% (inactive) | -9.7% (inactive) | 88.6 | 78.9 | -3.82% (inactive) | 0.95% (inactive)
CCOC(=O)CSC1=C(C#N)C(c2ccc(C)cc2)C(C(=O)OC)C(=O)N1 (configuration not stated) | 81.7% (inactive) | 91.1% (inactive) | 1.55% (inactive) | 89.6 | 91.1 | -1.2% (inactive) | -5.56% (inactive)
CCNc1oc(COc2cccc(C)c2)nc1C#N | 101% (inactive) | 90.9% (inactive) | 13.8% (inactive) | 77.1 | 90.9 | -7.53% (inactive) | -10.3% (inactive)
CN(C)c1oc(-c2ccccc2Cl)nc1C#N | 56.5% (inactive) | 94.9% (inactive) | 16.8% (inactive) | 78.1 | 94.9 | -3.33% (inactive) | 3.97% (inactive)
COc1cccc(C(=O)Nc2cc(NC(=O)c3ccco3)ccc2OC)c1 | 69.1% (inactive) | 80.6% (inactive) | 2.75% (inactive) | 77.8 | 80.6 | -3.64% (inactive) | -2.22% (inactive)
CCOc1ccc(N2CC(C(=O)Nc3ccc(F)cc3F)CC2=O)cc1 (configuration not stated) | 110% (inactive) | 111% (inactive) | 19.7% (inactive) | 90.9 | 111 | -0.26% (inactive) | -5.08% (inactive)
O=C(CNC(=O)c1cccs1)NCCN1CCN(c2ccccc2F)CC1 | 101% (inactive) | 89.3% (inactive) | 12.1% (inactive) | 77.2 | 89.3 | -3.95% (inactive) | 2.54% (inactive)
Nc1nnc(-c2cc3ccccc3oc2=O)s1 | 91.8% (inactive) | 91.7% (inactive) | 0.3% (inactive) | 91.4 | 91.7 | -0.66% (inactive) | 2.38% (inactive)
CC(=O)Nc1ccc(S(=O)(=O)N2CCN(Cc3ccncc3)CC2)cc1 | 90.7% (inactive) | 109% (inactive) | 18.1% (inactive) | 90.5 | 109 | -5.13% (inactive) | 1.59% (inactive)
CCCCOc1ccc(C(=O)N2CCC(C)CC2)cc1 | 111% (inactive) | 104% (inactive) | 17.9% (inactive) | 85.7 | 104 | -3.2% (inactive) | 0.48% (inactive)
CCOC(=O)CSc1nnc(CNC(=O)c2ccc(S(=O)(=O)N3CCCC3)cc2)n1C | 99.1% (inactive) | 112% (inactive) | 28.2% (inactive) | 84 | 112 | -2.6% (inactive) | 0.63% (inactive)
CN(C)c1ccnc(NCc2ccccc2)c1C#N | 92.7% (inactive) | 85.8% (inactive) | 6.29% (inactive) | 79.5 | 85.8 | -4.53% (inactive) | 4.6% (inactive)
Cn1c(=O)c2ncn(CC(=O)NCCOc3ccccc3)c2n(C)c1=O | 108% (inactive) | 91.9% (inactive) | 7.6% (inactive) | 84.2 | 91.9 | 0.39% (inactive) | 5.71% (inactive)
COc1cccc(C(=O)Nc2ccc(NC(=O)C(C)(C)C)cn2)c1 | 96% (inactive) | 76.2% (inactive) | 2.62% (inactive) | 73.5 | 76.2 | 2.34% (inactive) | -0.48% (inactive)

SMILES | viability [1] | viability [2] | differential viability (reversal) ([3]; H69AR cells + 2 uM doxorubicin) | viability [3, 6] [%] | viability [3, 7] [%] | inhibition [4] | inhibition [5]
O=C(Nc1nc2ccc(S(=O)(=O)N3CCCC3)cc2s1)C1CCCO1 (configuration not stated) | 109% (inactive) | 97.7% (inactive) | 3.71% (inactive) | 93.9 | 97.7 | -2.76% (inactive) | 0% (inactive)
COC(=O)C1=C(CSCc2ccco2)NC(=O)NC1c1cc(C)ccc1C (configuration not stated) | 98.4% (inactive) | 82.5% (inactive) | -9.46% (inactive) | 92 | 82.5 | -1.47% (inactive) | -1.43% (inactive)
Cc1cccc(NC(=O)CN(C)S(=O)(=O)c2ccccc2)n1 | 107% (inactive) | 95.2% (inactive) | 9.79% (inactive) | 85.4 | 95.2 | -6.18% (inactive) | 2.54% (inactive)
C#CCN1C(=O)C(O)(CC(=O)c2cc(OC)ccc2OC)c2ccccc21 (configuration not stated) | 78.6% (inactive) | 38.7% (active) | -16.8% (inactive) | 55.5 | 38.7 | -4.8% (inactive) | 1.9% (inactive)
CC(=O)c1cc(-c2ccccc2)n(CC(=O)N2CCN(C3CCCC3)CC2)c1C | 98.7% (inactive) | 80.5% (inactive) | -0.095% (inactive) | 80.6 | 80.5 | -5.58% (inactive) | 0.95% (inactive)
COc1ccc(S(=O)(=O)N2CCC(C(=O)NCc3ccco3)CC2)cc1 | 93.8% (inactive) | 86.6% (inactive) | -1.91% (inactive) | 88.5 | 86.6 | -4.53% (inactive) | -3.97% (inactive)
Nc1nc(NC(=O)c2cccs2)nn1-c1ccccc1 | 101% (inactive) | 94% (inactive) | 7.31% (inactive) | 86.7 | 94 | -6.45% (inactive) | -4.29% (inactive)
COc1ccc(Cc2nc3ccc(S(N)(=O)=O)cc3[nH]2)cc1OC | 106% (inactive) | 99.9% (inactive) | 14.6% (inactive) | 85.4 | 99.9 | -2.86% (inactive) | 0.63% (inactive)
Cc1nc(SCC(=O)NCc2ccco2)c2c(C)c(C)sc2n1 | 81.7% (inactive) | 86.6% (inactive) | 15.1% (inactive) | 71.4 | 86.6 | -2.86% (inactive) | -0.79% (inactive)
O=C(CCCn1c(=O)c2sccc2n(Cc2ccc(F)cc2)c1=O)NCc1ccco1 | 51.1% (inactive) | 27.4% (active) | -52% (inactive) | 79.4 | 27.4 | -0.39% (inactive) | -4.44% (inactive)
COCC(=O)N(Cc1ccccc1)c1ccccn1 | 83.3% (inactive) | 90.1% (inactive) | -1.27% (inactive) | 91.3 | 90.1 | -5.32% (inactive) | 9.37% (inactive)
CCOC(=O)C1C(=O)OC(C)(C)C1C(C)C(=O)c1ccc(OC)cc1 (configuration not stated) | 112% (inactive) | 96% (inactive) | 3.24% (inactive) | 92.7 | 96 | -0.39% (inactive) | 18.6% (inactive)
Cc1ccc(NC(=O)CC2Nc3ccccc3NC2=O)cc1Cl (configuration not stated) | 10.1% (active) | 27.8% (active) | -17.1% (inactive) | 44.9 | 27.8 | -1.17% (inactive) | -3.49% (inactive)
CN(CC(=O)Nc1ccccc1Cl)C(=O)COC(=O)CNC(=O)c1ccc(Br)o1 | 95.4% (inactive) | 104% (inactive) | 14.3% (inactive) | 89.5 | 104 | 0.39% (inactive) | 5.4% (inactive)
CCCC1CCC(C(=O)Nn2c(C)nc3ccccc3c2=O)CC1 (configuration not stated) | 104% (inactive) | 98.2% (inactive) | 14.9% (inactive) | 83.3 | 98.2 | -3.16% (inactive) | 0.95% (inactive)
CCN(CC)CCNC(=O)C1CCN(S(=O)(=O)N2CCCCC2)CC1 | 100% (inactive) | 94.8% (inactive) | 0.23% (inactive) | 94.6 | 94.8 | -3.82% (inactive) | 0.32% (inactive)
Cc1ccc(S(=O)(=O)Cn2nnnc2C(C(C)C)N2CCN(C(=O)c3ccco3)CC2)cc1 (configuration not stated) | 94.8% (inactive) | 91.3% (inactive) | 8.2% (inactive) | 83.1 | 91.3 | -4% (inactive) | -4.29% (inactive)
CCOc1ccc(NC(=O)c2ccncc2)cc1 | 112% (inactive) | 99.9% (inactive) | 11.4% (inactive) | 88.5 | 99.9 | -2.89% (inactive) | -0.63% (inactive)
COc1ccc(-c2nnc(-c3ccc(N)cc3)o2)cc1 | 95.9% (inactive) | 88.3% (inactive) | -2.75% (inactive) | 91.1 | 88.3 | -4.13% (inactive) | 3.81% (inactive)
COc1cccc(-c2nc(-c3ccc(NC(=O)Cc4ccccc4OC)cc3)no2)c1 | 85.3% (inactive) | 90.6% (inactive) | 12.8% (inactive) | 77.8 | 90.6 | 9.09% (inactive) | -0.95% (inactive)
